From ChEMBL document CHEMBL1122033, “Chemistry and hypoglycemic activity of N-[[(Dialkylamino)alkoxy]phenyl]benzamidines” (J Med Chem, 1982)

Key:
[1] = Lethality in 50% (LD50) of male and female CF-1 strain mice weighing 16-25g, intraperitoneal administration; type: ADME, organism-based; details: both, CF-1, mouse, in vivo, ip
How it was run: (§1)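 Four mice per dose level. Drug dissolved in distilled water and suspended in 0.5% carboxymethylcellulose or 0.5% gelatin, with pH adjusted by 1 N HCl or 1 N NaOH where the drug tolerated it. Doses logarithmically spaced, given orally or intraperitoneally. Mice observed 7 days after dosing. LD50 derived by the Bliss method, expressed in mg/kg.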

[2] = Dose that produces lethality in 50% (LD50) of male and female carworth farms CF-1 strain mice weighing 16-25 g oral (po) route of administration; type: ADME, organism-based; details: both, CF-1, mouse, in vivo; how it was run: as §1
Rattus norvegicus [3] = assay: Blood sugar lowering (hypoglycemic activity) in the glucose-primed rat at a dose of 100 mg/kg; Decrease in blood sugar level.; type: functional
How it was run: (§2)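 Male Sprague–Dawley rats, 140–150 g, groups of six, fasted 16 h. Each rat got 100 mg glucose s.c. in 0.5 mL isotonic NaCl, then the test agent at once orally as an aqueous carboxymethylcellulose suspension (0.5 mL); controls got vehicle. At 2 h, under light ether, blood was taken by cardiac puncture. Glucose was read by Autoanalyzer (Hoffman method). Values are percent difference from vehicle controls.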

Rattus norvegicus [4] = assay: Compound was evaluated for the blood sugar lowering (hypoglycemic activity) in the glucose-primed rat at a dose of 100 mg/kg; Increase in blood sugar level; type: functional; how it was run: as §2
Rattus norvegicus [5] = assay: Compound was evaluated for the blood sugar lowering (hypoglycemic activity) in the glucose-primed rat at a dose of 100 mg/kg; type: functional; how it was run: as §2
Cavia porcellus [6] = assay: Evaluated in normal, fasted guinea pig for the percentage reduction in blood glucose level after 5 hr as compared to pretreatment blood glucose values at a dose of 100 mg of free base / kg body weight administered orally; type: functional
How it was run: (§3)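 Male and female Hartley guinea pigs, 450–500 g, were food-deprived (water allowed) 18 h and split by sex into groups of four. A zero-time blood sample was taken by cardiac puncture, then drug was given, and blood was drawn again 5 h later. Percent reduction in blood glucose is relative to pretreatment values.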

Monkey [7] = assay: Evaluated in normal, fasted monkey for the percentage reduction in blood glucose level as compared to pretreatment blood glucose values at a dose of 150 mg of free base / kg body weight administered orally; type: functional, Cercopithecidae
How it was run: (§4)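 Male and female rhesus monkeys (2–3 kg) were food-deprived, with water, for 18 h. Pretreatment blood was taken from the popliteal vein. Dosing was oral by stomach tube, with repeat sampling 5 h post-dose. Results are percent reduction in blood glucose relative to pretreatment values.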

[8] = Lethal dose required to produce 50% lethality in male and female carworth farms CF-1 strain mice weighing 16-25 g administered intraperitoneally; details: both, CF-1, rat, in vivo, ip
[9] = Lethal dose required to produce 50% lethality in male and female carworth farms CF-1 strain mice weighing 16-25 g administered orally; details: both, CF-1, in vivo, po
Rattus norvegicus [10] = assay: Evaluated in glucose-primed, fasted rat for the percentage reduction in blood glucose level after 2 hr as compared to control groups at a dose of 50 mg of free base / kg body weight administered orally; type: functional; how it was run: as §2
Rattus norvegicus [11] = assay: Evaluated in glucose-primed, fasted rat for the percentage reduction in blood glucose level after 2 hr as compared to control groups at a dose of 100 mg of free base / kg body weight administered orally; type: functional; how it was run: as §2
Rattus norvegicus [12] = assay: Evaluated in glucose-primed, fasted rat for the percentage reduction in blood glucose level after 2 h as compared to control groups at a dose of 25 mg of free base / kg body weight administered orally; type: functional; how it was run: as §2
Rattus norvegicus [13] = assay: Evaluated in alloxanized, diabetic rat for the percentage reduction in blood glucose level as compared to pretreatment blood glucose values at a dose of 100 mg of free base / kg body weight administered orally.; type: functional
How it was run: (§5)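 Three days later, rats positive for urine glucose (reagent strip) formed groups of six. Tail-vein blood was taken before oral dosing and again at 5 h. Percent reduction is versus pretreatment glucose.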

Rattus norvegicus [14] = assay: Evaluated in alloxanized, diabetic rat for the percentage reduction in blood glucose level as compared to pretreatment blood glucose values at a dose of 200 mg of free base / kg body weight administered orally.; type: functional; how it was run: as §5
Rattus norvegicus [15] = assay: Evaluated in glucose primed, adrenalectomized rat for the percentage reduction in blood glucose level as compared to pretreatment blood glucose values at a dose of 25 mg of free base / kg body weight administered orally
Rattus norvegicus [16] = assay: Compound was evaluated for the blood sugar lowering (hypoglycemic activity ) in the glucose-primed rat at a dose of 50 mg of base/kg; type: functional; how it was run: as §2
Cavia porcellus [17] = assay: Evaluated in normal, fasted guinea pig for the percentage reduction in blood glucose level after 5 hr as compared to pretreatment blood glucose values at a dose of 25 mg of free base / kg body weight administered orally; type: functional; how it was run: as §3
Monkey [18] = assay: Evaluated in normal, fasted monkey for the percentage reduction in blood glucose level after 5 hr as compared to pretreatment blood glucose values at a dose of 10 mg of free base / kg body weight administered orally; type: functional, Cercopithecidae; how it was run: as §4
Rattus norvegicus [19] = assay: Evaluated in alloxanized, diabetic rat for the percentage reduction in blood glucose level after 5 hr as compared to pretreatment blood glucose values at a dose of 100 mg of free base / kg body weight administered orally; type: functional; how it was run: as §5

Compound | LD50 [1] | LD50 [2] | Change (Rattus norvegicus [3]) | also measured
Cc1cccc(/N=C(\Nc2ccc(OCCN(C(C)C)C(C)C)cc2)c2ccccc2)c1C | 360 mg/kg | 1000 mg/kg | 23.2% | 
CN/C(=N/c1ccc(OCCN(C(C)C)C(C)C)cc1)c1ccccc1 | 112 mg/kg | 500 mg/kg |  | Change (Rattus norvegicus [4]): 13.1%
CC(C)N(CCOc1ccc(N/C(=N\c2ccc(Cl)cc2)c2ccccc2)cc1)C(C)C | 1000 mg/kg | 1000 mg/kg | 31% | 
CC(C)N(CCOc1ccc(N/C(=N\C2CCCCC2)c2ccccc2)cc1)C(C)C | 137 mg/kg | 373 mg/kg | 9.8% | 
C=CC/N=C(\Nc1ccc(OCCN(C(C)C)C(C)C)cc1)c1ccccc1 | 125 mg/kg | 653 mg/kg | 15% | 
CC(C)CN/C(=N/c1ccc(OCCN(C(C)C)C(C)C)cc1)c1ccccc1 | 80 mg/kg | 360 mg/kg | 22.8% | 
CCN(CC)CCOc1ccc(N/C(=N\c2ccccc2)c2ccccc2)cc1.O=C(O)C(=O)O | 100 mg/kg | 687 mg/kg | 6.8% | 
CN(CCOc1ccc(N/C(=N\c2ccccc2)c2ccccc2)cc1)c1ccccc1 | 587 mg/kg | 1000 mg/kg | 10.3% | 
Br.c1ccc(/N=C(\Nc2ccc(OCCN3CCOCC3)cc2)c2ccccc2)cc1 | 400 mg/kg | 715 mg/kg |  | Change (Rattus norvegicus [5]): 0%
Br.CCN/C(=N/c1ccc(OCCN(C(C)C)C(C)C)cc1)c1ccccc1 | 100 mg/kg | 687 mg/kg | 6.8% | 
COc1ccc(N/C(=N/c2ccc(OCCN(C(C)C)C(C)C)cc2)c2ccccc2)cc1.Cl | 160 mg/kg | 687 mg/kg | 33.5% | 
CC(C)N(CCOc1ccc(N/C(=N\c2ccccc2)c2ccc(Cl)cc2)cc1)C(C)C.Cl | 400 mg/kg | 1000 mg/kg | 3.2% | 
Br.c1ccc(/N=C(\Nc2ccc(OCCN3CCCCC3)cc2)c2ccccc2)cc1 | 142 mg/kg | 467 mg/kg |  | Change (Rattus norvegicus [4]): 5.2%
CC(C)N(CCOc1ccc(N/C(=N\c2ccc(Cl)cc2)c2ccccc2)cc1)C(C)C.Cl |  |  | 30.9% | Reduction (Cavia porcellus [6]): 14%; Reduction (Monkey [7]): 35%; LD50 [8]: 1000 mg/kg; LD50 [9]: 1000 mg/kg; Reduction (Rattus norvegicus [10]): 23.5%; Reduction (Rattus norvegicus [11]): 30.9%; Reduction (Rattus norvegicus [12]): 18.8%; Reduction (Rattus norvegicus [13]): 7.4%; Reduction (Rattus norvegicus [14]): 28.8%; Reduction (Rattus norvegicus [15]): 31.4%
CC(C)N(CCSc1ccc(N/C(=N\c2ccccc2)c2ccccc2)cc1)C(C)C.Cl | 285 mg/kg | 400 mg/kg | 35.6% | 
COc1ccc(/C(=N\c2ccc(OCCN3CCCC3)cc2)Nc2ccccc2)cc1.Cl |  |  | 14% | 
CC(C)N(CCCOc1ccc(N/C(=N\c2ccc(Cl)cc2)c2ccccc2)cc1)C(C)C.Cl | 187 mg/kg | 1000 mg/kg | 18.3% | 
Br.COc1ccc(N/C(=N/c2ccc(OCCCN3CCCC3)cc2)c2ccccc2)cc1 | 108 mg/kg | 400 mg/kg | 25.7% | 

Compound | LD50 [1] | LD50 [2] | Change (Rattus norvegicus [3]) | also measured
Br.COc1ccc(N/C(=N/c2ccc(OCCN3CCCC3)cc2)c2ccccc2)cc1 | 148 mg/kg | 900 mg/kg | 35% | 
CCCCN(CCCC)CCCOc1ccc(N/C(=N\c2ccccc2)c2ccccc2)cc1.Cl | 148 mg/kg | 867 mg/kg | 10.9% | 
Br.c1ccc(CN(CCOc2ccc(N/C(=N\c3ccccc3)c3ccccc3)cc2)Cc2ccccc2)cc1 |  |  |  | Change (Rattus norvegicus [5]): 0%
Br.CC(C)N(CCOc1ccc(N/C(=N\c2ccc(F)cc2)c2ccccc2)cc1)C(C)C | 143 mg/kg | 630 mg/kg | 26% | 
COc1ccc(N/C(=N/c2ccc(OCCCN(C(C)C)C(C)C)cc2)c2ccccc2)cc1.Cl | 108 mg/kg | 450 mg/kg | 34.1% | 
CCCCN(CCCC)CCOc1ccc(N/C(=N\c2ccccc2)c2ccccc2)cc1.Cl | 160 mg/kg | 800 mg/kg | 22.5% | 
CC(C)N(CCOc1ccc(N/C(=N\c2ccc(Cl)c(Cl)c2)c2ccccc2)cc1)C(C)C.Cl | 400 mg/kg | 1000 mg/kg | 13.8% | 
Cl.c1ccc(/N=C(\Nc2ccc(SCCN3CCCC3)cc2)c2ccccc2)cc1 | 200 mg/kg | 587 mg/kg | 12.5% | 
Br.CN(C)CCOc1ccc(N/C(=N\c2ccccc2)c2ccccc2)cc1 | 112 mg/kg | 500 mg/kg |  | Change (Rattus norvegicus [4]): 13.1%
Br.c1ccc(/N=C(\Nc2ccc(OCCCN3CCCC3)cc2)c2ccccc2)cc1 | 125 mg/kg | 543 mg/kg | 23.5% | 
CC(C)N(CCOc1ccccc1/N=C(/Nc1ccccc1)c1ccccc1)C(C)C.Cl | 253 mg/kg | 840 mg/kg | 18.3% | 
COc1ccc(/C(=N\c2ccc(OCCN(C(C)C)C(C)C)cc2)Nc2ccccc2)cc1.Cl | 140 mg/kg | 475 mg/kg | 18.5% | 
Br.COc1ccc(N/C(=N/c2ccc(OCCCN3CCCC3)cc2)c2ccc(C)cc2)cc1 | 43 mg/kg | 400 mg/kg | 12.6% | 
CC(C)N(CCOc1ccc(N/C(=N\Cc2ccccc2)c2ccccc2)cc1)C(C)C.Cl | 187 mg/kg | 450 mg/kg |  | Change (Rattus norvegicus [5]): 0%
Br.CN(CCOc1ccc(N/C(=N\c2ccccc2)c2ccccc2)cc1)Cc1ccccc1 | 233 mg/kg | 500 mg/kg | 15.9% | 
CC(C)N(CCOc1cccc(N/C(=N\c2ccccc2)c2ccccc2)c1)C(C)C.Cl | 107 mg/kg | 240 mg/kg |  | Change (Rattus norvegicus [16]): 28.1%
CCCCNC(=N)NC(=N)N [BUFORMIN] |  |  |  | LD50 [8]: 140 mg/kg; LD50 [9]: 500 mg/kg; Reduction (Rattus norvegicus [11]): 0%
N=C(N)NC(=N)NCCc1ccccc1 [PHENFORMIN] |  |  |  | Reduction (Cavia porcellus [17]): 46%; Reduction (Monkey [18]): 50%; Reduction (Rattus norvegicus [11]): 0%; Reduction (Rattus norvegicus [19]): 62%
